From ChEMBL document CHEMBL3232792, “Cyclic secondary sulfonamides: unusually good inhibitors of cancer-related carbonic anhydrase enzymes” (J Med Chem, 2014)

Legend:
Carbonic anhydrase 1 = Carbonic anhydrase 1 (Homo sapiens, UniProt P00915); test: Inhibition of human recombinant carbonic anhydrase 1 expressed in Escherichia coli by stopped flow CO2 hydration assay
Carbonic anhydrase 2 = Carbonic anhydrase 2 (Homo sapiens, UniProt P00918); test: Inhibition of human recombinant carbonic anhydrase 2 expressed in Escherichia coli by stopped flow CO2 hydration assay
Carbonic anhydrase 4 = Carbonic anhydrase 4 (Homo sapiens, UniProt P22748)
Sequence of Carbonic anhydrase 4 (P22748 whole entry): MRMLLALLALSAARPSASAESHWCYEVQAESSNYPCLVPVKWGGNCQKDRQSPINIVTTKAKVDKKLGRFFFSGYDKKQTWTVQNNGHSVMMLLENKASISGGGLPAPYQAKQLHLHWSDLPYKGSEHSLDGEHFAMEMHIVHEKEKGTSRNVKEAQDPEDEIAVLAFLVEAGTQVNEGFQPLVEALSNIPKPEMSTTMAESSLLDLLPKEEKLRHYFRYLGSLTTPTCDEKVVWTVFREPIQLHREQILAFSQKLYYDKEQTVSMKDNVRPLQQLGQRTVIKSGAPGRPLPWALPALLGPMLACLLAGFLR

[1] = biological target: Carbonic anhydrase 5A, mitochondrial (Homo sapiens, UniProt P35218)
Sequence of Carbonic anhydrase 5A, mitochondrial (P35218 whole entry): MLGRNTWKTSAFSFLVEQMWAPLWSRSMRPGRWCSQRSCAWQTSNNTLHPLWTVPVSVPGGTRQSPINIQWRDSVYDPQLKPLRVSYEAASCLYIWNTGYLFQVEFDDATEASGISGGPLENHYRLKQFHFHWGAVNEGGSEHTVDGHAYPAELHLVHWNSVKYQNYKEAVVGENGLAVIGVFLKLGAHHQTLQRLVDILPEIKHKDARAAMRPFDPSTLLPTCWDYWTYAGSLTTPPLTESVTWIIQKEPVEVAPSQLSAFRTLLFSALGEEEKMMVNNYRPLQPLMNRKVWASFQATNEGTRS

[2] = biological target: Carbonic anhydrase 5B, mitochondrial (Homo sapiens, UniProt Q9Y2D0)
Sequence of Carbonic anhydrase 5B, mitochondrial (Q9Y2D0 whole entry): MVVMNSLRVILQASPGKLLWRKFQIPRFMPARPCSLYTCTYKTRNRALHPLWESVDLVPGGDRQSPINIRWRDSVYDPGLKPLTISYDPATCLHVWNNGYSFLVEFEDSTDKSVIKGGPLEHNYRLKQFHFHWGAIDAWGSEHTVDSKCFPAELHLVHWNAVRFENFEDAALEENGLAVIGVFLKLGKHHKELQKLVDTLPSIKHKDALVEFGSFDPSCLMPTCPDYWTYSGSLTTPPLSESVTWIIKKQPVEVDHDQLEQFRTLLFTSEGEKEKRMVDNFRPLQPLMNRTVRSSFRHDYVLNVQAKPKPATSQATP

Carbonic anhydrase 7 = Carbonic anhydrase 7 (Homo sapiens, UniProt P43166)
Sequence of Carbonic anhydrase 7 (P43166 whole entry): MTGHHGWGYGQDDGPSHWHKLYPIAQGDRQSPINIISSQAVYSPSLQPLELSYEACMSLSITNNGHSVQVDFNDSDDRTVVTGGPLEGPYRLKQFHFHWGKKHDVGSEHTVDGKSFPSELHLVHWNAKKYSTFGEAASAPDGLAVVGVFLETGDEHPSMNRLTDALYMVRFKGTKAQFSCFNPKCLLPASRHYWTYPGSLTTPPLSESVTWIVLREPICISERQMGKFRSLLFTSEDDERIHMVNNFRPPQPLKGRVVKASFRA

Carbonic anhydrase 9 = Carbonic anhydrase 9 (Homo sapiens, UniProt Q16790); test: Inhibition of human recombinant carbonic anhydrase 9 expressed in Escherichia coli by stopped flow CO2 hydration assay
Method in brief: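 Recombinant human CA IX produced in E. coli, used at 8.0 nM; CO2 hydration activity followed by stopped-flow. IC50 is taken from seven-concentration dose–response curves fitted by nonlinear least squares, mean of at least three determinations. Ki is derived by Cheng–Prusoff, Ki = IC50/(1 + [S]/Km), where [S] is the CO2 concentration used.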

Sequence of Carbonic anhydrase 1 (P00915 whole entry): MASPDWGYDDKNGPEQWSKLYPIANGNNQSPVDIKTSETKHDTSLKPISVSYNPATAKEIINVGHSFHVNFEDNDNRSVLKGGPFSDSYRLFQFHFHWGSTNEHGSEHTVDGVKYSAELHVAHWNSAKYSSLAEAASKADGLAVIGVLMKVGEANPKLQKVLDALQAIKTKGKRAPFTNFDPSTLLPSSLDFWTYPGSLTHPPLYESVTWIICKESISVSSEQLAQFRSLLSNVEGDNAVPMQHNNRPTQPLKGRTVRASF

Row | Compound | Ki (Carbonic anhydrase 1) [nM] | Ki (Carbonic anhydrase 2) [nM] | Ki (Carbonic anhydrase 9) [nM] | other results
1 | O=C1NS(=O)(=O)c2ccccc21 [SACCHARIN] | – | – | – | Ki (Carbonic anhydrase 4): 7920 nM; Ki [1]: 10100 nM; Ki [2]: 7210 nM; Ki (Carbonic anhydrase 7): 10 nM; pKa (physchem): 1.3
2 | Nc1ccc2c(c1)S(=O)(=O)NC2=O | > 50000 | > 50000 | 610 | –
3 | O=C1NS(=O)(=O)c2cc(-n3cc(-c4ccccc4)nn3)ccc21 | > 50000 | – | 484 | –
4 | COc1ccc(-c2cn(-c3ccc4c(c3)S(=O)(=O)NC4=O)nn2)c(C)c1 | – | > 50000 | 95.7 | –
5 | Cc1cc(-c2cn(-c3ccc4c(c3)S(=O)(=O)NC4=O)nn2)ccc1F | > 50000 | – | 47.8 | –
6 | O=C1NS(=O)(=O)c2cc(-n3cc(-c4ccccc4C(F)(F)F)nn3)ccc21 | – | > 50000 | 443 | –
7 | O=C1NS(=O)(=O)c2cc(-n3cc(CO[C@@H]4O[C@H](CO)[C@@H](O)[C@H](O)[C@H]4O)nn3)ccc21 | > 50000 | > 50000 | 49.5 | –
8 | COc1ccc(-c2cn(-c3ccc4c(c3)S(=O)(=O)NC4=O)nn2)cc1 | – | > 50000 | 341 | –

Further lines, with some results ahead:

Row | Ki (Carbonic anhydrase 1) [nM] | Ki (Carbonic anhydrase 2) [nM] | Ki (Carbonic anhydrase 9) [nM] | Compound | other results
9 | > 50000 | > 50000 | – | O=C1NS(=O)(=O)c2cc([N+](=O)[O-])ccc21 | –
10 | > 50000 | – | 89.7 | Cc1cccc(-c2cn(-c3ccc4c(c3)S(=O)(=O)NC4=O)nn2)c1 | –
11 | – | – | 466 | [N-]=[N+]=Nc1ccc2c(c1)S(=O)(=O)NC2=O | –
